An excerpt weighted towards active compounds, which were near 2.2% of everything screened.
E-sel inducer = induces E-selectin expression in human endothelial cells. P16581. HUVEC E-selectin immunofluorescence imaging; normalized: neutral wells 0, TNF-alpha wells 100. activation, % at 7.58 µM. actives 0.37% (n = 260,000). AID 686992;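 active means mean E-selectin-positive cell signal at least 10% of the positive control, reached in at least 60% of replicates, without over 20% cell loss; inconclusive means no rule given, readout overlaps actives, possibly toxicity-flagged; inactive means the rest, including those meeting only one limit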
Target sequence (P16581 whole entry, looked up): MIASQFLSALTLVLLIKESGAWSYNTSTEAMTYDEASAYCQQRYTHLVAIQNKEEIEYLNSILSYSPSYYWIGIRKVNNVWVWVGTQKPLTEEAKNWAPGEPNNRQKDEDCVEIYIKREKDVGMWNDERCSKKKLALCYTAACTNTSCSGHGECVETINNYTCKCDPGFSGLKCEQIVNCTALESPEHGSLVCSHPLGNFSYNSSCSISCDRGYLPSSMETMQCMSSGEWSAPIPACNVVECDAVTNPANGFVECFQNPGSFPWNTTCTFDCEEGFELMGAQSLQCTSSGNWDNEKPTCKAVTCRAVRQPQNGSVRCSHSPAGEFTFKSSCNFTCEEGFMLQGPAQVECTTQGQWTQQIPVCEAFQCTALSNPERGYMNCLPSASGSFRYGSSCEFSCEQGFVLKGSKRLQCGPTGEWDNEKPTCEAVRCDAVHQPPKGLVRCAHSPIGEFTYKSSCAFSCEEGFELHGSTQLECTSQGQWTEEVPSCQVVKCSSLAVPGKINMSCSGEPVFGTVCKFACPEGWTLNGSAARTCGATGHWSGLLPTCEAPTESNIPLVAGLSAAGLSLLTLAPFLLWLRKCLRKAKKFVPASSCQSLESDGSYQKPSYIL
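Test system: HUVEC | Signal: Immunofluorescence imaging | Read-out: Percent E-selectin-positive cells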
Statin myotox sup = protects C2C12 myotubes from simvastatin toxicity. actives 0.78% (n = 330,000). ATP luminescence, 48 h; scaled: DMSO 0, geranylgeraniol control 100. rescue of ATP level, % at 7.49 µM;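 active means mean ATP rescue above about 67%, or every replicate alone reaching that limit, limit read from the data, passing the limit was not always enough; inconclusive means no clear call, values can overlap the other calls; inactive means mean under the limit and some replicate under it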;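 further: myotubes were challenged with 10 µM simvastatin during compound exposure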
DENV2 CPE rescue = protects cells from dengue virus 2 cytopathic effect; DENV2-infected cells, cytopathic effect rescue, plate reader; CPE inhibition, % at 9.99 µM; actives 1.7% (n = 350,000); in the data active means CPE inhibition above about 20%, passing the limit was not always enough; inconclusive means no clear call, values can overlap the other calls; tested in BHK-21 cells
A number is an active result; 0 = inactive; ? = inconclusive; - = no result given.

SMILES	E-sel inducer	Statin myotox sup	DENV2 CPE rescue
Cc1noc(C)c1NC(=O)N(C)C[C@H]1Oc2ccc(NC(=O)Cn3cnnn3)cc2C(=O)N([C@@H](C)CO)C[C@@H]1C	0	0	0
CN1C(=O)c2cc(NC(=O)NC3CCCC3)ccc2OC[C@H]2O[C@H](CC(=O)NC3CCC3)CC[C@@H]21	0	0	61
O=C(C[C@H]1CC[C@@H](NC(=O)Nc2ccccc2F)[C@@H](CO)O1)NCc1ccc(-c2ccccc2)cc1	0	-	30.2
Cc1ccc(C(NC(=O)Nc2ccccn2)C(Cl)(Cl)Cl)cc1F (centres undefined)	42	0	0
Cc1ccccc1-c1cnc2c(c1)C(=O)N([C@@H](C)CO)C[C@@H](C)[C@H](CN(C)Cc1cccnc1)O2	0	0	0
C/C=C/c1ccc(C2[C@H]3CNC[C@@H]2N3S(=O)(=O)c2ccccc2OC)cc1 (some centres undefined)	0	-	0
C[C@H]1CN([C@@H](C)CO)C(=O)c2cc(-c3cccnc3)cnc2O[C@H]1CN(C)C(=O)C1CCC1	0	0	23.7
CCN(C[C@H]1N[C@H](CO)[C@@H]1c1ccc(-c2ccc(F)cc2)cc1)C(=O)COC	0	0	45
CN(C)C(=O)C[C@@H]1C[C@@H]2c3cc(NC(=O)C4CCC4)ccc3O[C@@H]2[C@@H](CO)O1	0	0	0
O=C(C[C@H]1C(=O)N(Cc2ccccc2)C[C@@H]1Cc1ccccc1)Nc1ccccc1	0	0	0
NNC(=O)c1ccc(-c2ccccc2F)cc1	-	-	27
C[C@@H]1CN([C@@H](C)CO)C(=O)c2cc(C3=CCCCC3)cnc2O[C@@H]1CN(C)Cc1ccc(C(=O)O)cc1	0	0	0
C[C@@H](O)C#Cc1cnc2c(c1)C(=O)N([C@@H](C)CO)C[C@H](C)[C@H](CN(C)Cc1ccc(-c3ccccc3)cc1)O2	0	0	-
CCCNC(=O)c1ccc2c(c1)CCN2S(C)(=O)=O	-	-	0
COCC(=O)Nc1ccc2c(c1)C(=O)N(C)C[C@@H](OC)[C@@H](C)CN(Cc1ccccc1F)[C@H](C)CO2	0	0	0
CCC(=O)N(C)C[C@H]1Oc2cc(C#CCN(C)C)ccc2S(=O)(=O)N([C@H](C)CO)C[C@@H]1C	0	0	0
COC(=O)CC(=O)O[C@H]1C=C[C@@H](NC(=O)OC(C)(C)C)C1	-	0	0
CCS(=O)(=O)N1CC2(C1)[C@H](c1ccccc1)[C@H](CO)N2C(=O)C1CC1	0	-	0
Cc1ccccc1C(=O)NNC(=O)c1cc(S(=O)(=O)N2CCOCC2)ccc1C	-	0	0
O=C(Nc1nnc(SCCC2OCCO2)s1)C1CC(=O)N(c2ccccc2)C1 (centres undefined)	0	0	0
COc1ccc(S(=O)(=O)N(CCCN2CCOCC2)Cc2ccc(OC)c(OC)c2)cc1	-	94.2	-
CC1CCN(S(=O)(=O)c2ccc3ccccc3c2)CC1	0	153.0	-
O=C(O)c1ccccc1NS(=O)(=O)c1ccc2ccccc2c1	-	0	0
COc1ccc2c3c(n(C)c2c1)[C@H](CO)N(C(C)=O)CC31CCN(Cc2nccs2)CC1	0	-	0
COC(=O)c1c(NC(=O)CC2Sc3ccc(C(F)(F)F)cc3NC2=O)sc(C)c1C (centres undefined)	-	-	25
SMILES	E-sel inducer	Statin myotox sup	DENV2 CPE rescue
CCOC(=O)c1cccc(NS(=O)(=O)c2ccc(NC(C)=O)cc2)c1	-	0	-
COCC(=O)Nc1ccc2c(c1)C(=O)N(C)[C@H]1CC[C@@H](CC(=O)NC3Cc4ccccc4C3)O[C@@H]1CO2	0	0	0
CC(C)NC(=O)Nc1ccc2c(c1)C(=O)N([C@H](C)CO)C[C@H](C)[C@H](CN(C)C(=O)C1CCCCC1)OCCCC[C@H](C)O2	0	0	-
C[C@@H]1CN([C@H](C)CO)C(=O)c2cccc(NS(=O)(=O)c3ccc(F)cc3)c2O[C@H]1CN(C)S(=O)(=O)c1cccs1	0	0	0
CC(C)c1ccc(NC(=O)CN(Cc2ccccc2)S(C)(=O)=O)cc1	-	0	-
O=C(NC1CCCC1)N1CCCCN2[C@H](CO)[C@H](c3ccc(-c4ccccc4)cc3)[C@H]2C1	0	-	0
COc1ccc(CC(=O)Nc2ccc(C)c(S(=O)(=O)N3CCCCCC3)c2)cc1	0	0	35.4
N#C[C@@H]1[C@@H](c2ccc(-c3cccc(F)c3)cc2)[C@H](CO)N1c1nc(-c2ccccc2)cs1	0	-	90.5
C[C@@H]1CN([C@H](C)CO)C(=O)Cc2cc(NS(=O)(=O)c3ccc(F)cc3)ccc2O[C@@H]1CN(C)Cc1ccc(Cl)c(Cl)c1	0	?	-
Cc1cc(NC(=O)COC(=O)Cn2[nH]c(=O)c3ccccc3c2=O)c([N+](=O)[O-])cc1C	0	-	52
C[C@H]1CN([C@@H](C)CO)S(=O)(=O)c2ccc(C#CCN(C)C)cc2O[C@H]1CN(C)Cc1ccccc1	0	0	0

Bioassay records: PubChem, Broad Institute
